Source: ChEMBL document CHEMBL5576140, “Computational Design of Pore-Forming Peptides with Potent Antimicrobial and Anticancer Activities” (J Med Chem, 2024)
Activity calls are given as the source filed them. The rule behind the calls is not given here.

Assays:
HL-60 [1] = assay: pH-dependent anticancer activity against human HL-60 cells in RPMI medium at 10 uM incubated for 1 hr; assay type: functional, cell-based
In short: (§1)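 Cells cultured in RPMI, DMEM or PBS, each adjusted to pH 8, 7 or 6, plus one unadjusted (~7.6). Peptide at 10 μM for only 1 h, to limit pH drift from CO₂-bicarbonate buffering. Cell viability read. Controls were melittin, ampicillin and PBS. Two independent repetitions; effects analysed by ANOVA.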

Staphylococcus aureus [2] = assay: Antimicrobial activity against Staphylococcus aureus NE1740 harboring single transposon insertion mutation in staphopain A at 30 uM incubated for 18 hrs relative to control; assay type: functional
In short: (§2)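 CA-MRSA USA300 LAC derivative JE2 and single transposon insertion mutants derived from JE2, each lacking an extracellular protease gene, were exposed to peptides up to 30 μM. The read-out was percent growth inhibition. Peptides were dissolved in PBS, and tests were run in triplicate.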

SW-620 = assay: Anti-cancer activity against human SW620 cells incubated for 72 hrs by Cell Titer Glo assay; assay type: functional, cell-based; settings: SW-620, 72 h
MCF7 [3] = assay: Induction of apoptosis in human MCF7 cells in DMEM medium at pH 6 assessed as increase in cleaved PARP level at 5 uM; assay type: functional, cell-based
In short: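 MCF-7 cells treated with peptides at pH 6; apoptosis detected by immunoblotting for cleaved PARP and cleaved caspase-3.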

MOLM-13 = assay: Anti-cancer activity against human MOLM-13 cells incubated for 24 hrs by WST assay; assay type: functional, cell-based; settings: MOLM-13, 24 h
MCF7 [4] = assay: pH-dependent anticancer activity against human MCF7 cells in PBS medium at 10 uM incubated for 1 hr; assay type: functional, cell-based; in short: as §1
K562 [5] = assay: Anti-cancer activity against human K562 cells at 10 uM incubated for 30 mins; assay type: functional, cell-based
U-251 = assay: Anti-cancer activity against human U-251MG cells incubated for 72 hrs by Cell Titer Glo assay; assay type: functional, cell-based; settings: U-251, 72 h
OVCAR-3 = assay: Anti-cancer activity against human OVCAR-3 cells incubated for 72 hrs by Cell Titer Glo assay; assay type: functional, cell-based; settings: OVCAR-3, 72 h
K562 [6] = assay: Anti-cancer activity against human K562 cells incubated for 72 hrs by Cell Titer Glo assay; assay type: functional, cell-based; settings: K562, 72 h
SUD4 = assay: Anti-cancer activity against human SU-DHL-4 cells incubated for 24 hrs by WST assay; assay type: functional, cell-based; settings: SU-DHL-4, 24 h
PC-3 = assay: Anti-cancer activity against human PC-3 cells incubated for 72 hrs by Cell Titer Glo assay; assay type: functional, cell-based; settings: PC-3, 72 h
Pseudomonas aeruginosa = assay: Induction of outer membrane permeabilization in Pseudomonas aeruginosa PAO1 measured for 20 mins by NPN uptake assay; assay type: functional, organism-based
In short: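 Outer-membrane permeabilization of Gram-negative bacteria read as rise in fluorescence of the lipophilic dye NPN, which enters only when outer-membrane integrity is compromised. Peptides applied at their MIC against the respective strain; polymyxin B and levofloxacin as reference antibiotics. Triplicates.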

Escherichia coli [7] = assay: Induction of outer membrane permeabilization in Escherichia coli ATCC 11775 measured for 20 mins by NPN uptake assay; assay type: functional, organism-based
Staphylococcus aureus [8] = assay: Antimicrobial activity against Staphylococcus aureus NE1506 harboring single transposon insertion mutation in V8 protease at 30 uM incubated for 18 hrs relative to control; assay type: functional; in short: as §2
HCT-15 = assay: Anti-cancer activity against human HCT-15 cells incubated for 72 hrs by Cell Titer Glo assay; assay type: functional, cell-based; settings: HCT-15, 72 h
Klebsiella pneumoniae = assay: Depolarization of cytoplasmic membrane in Klebsiella pneumoniae ATCC 13883 at MIC measured for 45 mins by DiSC3-(5) dye based assay; assay type: functional, organism-based
In short: (§3)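 Bacteria loaded with membrane-potential dye DiSC3-(5), then treated with peptide at its MIC for the respective strain; depolarization read as rise in dye fluorescence; polymyxin B and levofloxacin as reference antibiotics.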

DU-145 = assay: Anti-cancer activity against human DU-145 cells incubated for 72 hrs by Cell Titer Glo assay; assay type: functional, cell-based; settings: DU-145, 72 h
T-cell line = assay: Cytotoxicity against human T-lymphocytes assessed as deleterious effect upto 50 uM by flow cytometry; assay type: toxicity, cell-based
In short: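 Whole blood from a healthy donor treated with peptides up to 50 μM; effect on B and T lymphocytes, granulocytes and monocytes assessed.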

Staphylococcus aureus [9] = assay: Antimicrobial activity against Staphylococcus aureus NE934 harboring single transposon insertion mutation in staphopain B at 30 uM incubated for 18 hrs relative to control; assay type: functional; in short: as §2
[10] = Stability in human serum assessed as half life at 10 mg/ml by UPLC-MS analysis; assay type: ADME, cell-free
In short: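 Peptides dissolved in PBS and incubated in 25% human serum. Intact peptide remaining followed over time to at least 6 h; half-life taken as time to 50% stability.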

[11] = Toxicity in immunosuppressed Balb/c mouse excisional dorsal wound infection model infected with Acinetobacter baumannii NCTC 13301 assessed as body weight loss at about 10 mg/kg treated for 7 days once daily measured after 45 days; assay type: organism-based; settings: in vivo, 1080 h, time 45 day
In short: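 Excisional dorsal wound model in immunosuppressed mice infected with 5 × 10⁴ cells per mL of A. baumannii. Treated, PBS-treated and untreated groups were compared. Body weight and survival were followed for 45 days.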

K562 [12] = assay: pH-dependent anticancer activity against human K562 cells in DMEM medium at 10 uM incubated for 1 hr; assay type: functional, cell-based; in short: as §1
Escherichia coli [13] = assay: Depolarization of cytoplasmic membrane in Escherichia coli ATCC 11775 at MIC measured for 45 mins by DiSC3-(5) dye based assay; assay type: functional, organism-based; in short: as §3
[14] = Toxicity against reconstructed human skin model assessed as tissue viability at 50 uM incubated for 1 hr followed by compound washout measured after 42 hrs by MTT assay; assay type: tissue-based, Skin of body; settings: read-out: Activity
In short: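 Reconstructed human epidermis with stratum corneum, per OECD TG 439 skin irritation guideline. Tissues exposed 1 h to peptide at 50 μM, then 42 h post-treatment incubation. Viability read by MTT. Controls were SDS and melittin.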

Mus musculus = assay: Induction of wound healing activity in immunosuppressed Balb/c mouse excisional dorsal wound infection model infected with Acinetobacter baumannii NCTC 13301 assessed as closed wound at about 10 mg/kg treated for 7 days once daily measured after 20 days; assay type: functional, organism-based; settings: time 20.0 day
K562 [15] = assay: pH-dependent anticancer activity against human K562 cells in RPMI medium at 10 uM incubated for 1 hr; assay type: functional, cell-based; in short: as §1
Staphylococcus aureus [16] = assay: Depolarization of cytoplasmic membrane in Staphylococcus aureus ATCC 12600 at MIC measured for 45 mins by DiSC3-(5) dye based assay; assay type: functional, organism-based; in short: as §3
HL-60 [17] = assay: Anti-cancer activity against human HL-60 cells incubated for 72 hrs by Cell Titer Glo assay; assay type: functional, cell-based; settings: HL-60, 72 h
MOLT-4 = assay: Anti-cancer activity against human MOLT-4 cells incubated for 72 hrs by Cell Titer Glo assay; assay type: functional, cell-based; settings: MOLT-4, 72 h
Acinetobacter baumannii = assay: Anti-infective activity against Acinetobacter baumannii ATCC 19606 infected in neutropenic CD-1 mouse deep thigh infection model assessed as reduction in bacterial load at 0.16 mg/kg, ip measured after 4 days; assay type: functional, organism-based; settings: time 4.0 day
In short: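 Neutropenic mice infected intramuscularly in right thigh with 10⁶ cells per mL A. baumannii ATCC 19606; single intraperitoneal peptide dose at 10× MIC; bacterial load determined 4 days after treatment (euthanized day 8); n = 6 per group from three inocula; one-way ANOVA with Dunnett's test versus untreated.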

K562 [18] = assay: pH-dependent anticancer activity against human K562 cells in PBS medium at 10 uM incubated for 1 hr; assay type: functional, cell-based; in short: as §1

Substance: H-KKKKLKKILKKLFQFINQLDNQLQDIKQNK-NH2
- Activity (HL-60 [1]): Active
- inhibition at 30 µM (Staphylococcus aureus [2]): < 45%
- IC50 (SW-620): 1000 nM
- Activity (MCF7 [3]): Active
- IC50 (MOLM-13): ≤ 10000 nM
- Activity (MCF7 [4]): Active
- Activity (K562 [5]): Active
- IC50 (U-251): 1000 nM
- IC50 (OVCAR-3): 1000 nM
- IC50 (K562 [6]): 1000 nM
- IC50 (SUD4): ≤ 10000 nM
- IC50 (PC-3): 1000 nM
- Activity (Pseudomonas aeruginosa): Active
- Activity (Escherichia coli [7]): Active
- inhibition at 30 µM (Staphylococcus aureus [8]): < 45%
- IC50 (HCT-15): 1000 nM
- Activity (Klebsiella pneumoniae): Active
- IC50 (DU-145): 1000 nM
- Activity (T-cell line): Non-Toxic
- inhibition at 30 µM (Staphylococcus aureus [9]): < 45%
- half-life at 10 mg/ml [10]: > 6 h
- Activity [11]: Toxic
- Activity (K562 [12]): Active
- Activity (Escherichia coli [13]): Active
- viability at 1 h, 50 µM [14]: 100%
- Activity (Mus musculus): Active
- Activity (K562 [15]): Active
- Activity (Staphylococcus aureus [16]): Active
- IC50 (HL-60 [17]): 1000 nM
- IC50 (MOLT-4): 1000 nM
- Activity (Acinetobacter baumannii): Active
- Activity (K562 [18]): Active
